Results taken from PMC9798254 (Protein Science : A Publication of the Protein Society, 2023).

Experiments:
Experiment in all cases: coupled photometric phosphate release assay
Format in all cases: biochemical, synthetic construct
Conditions in all cases: 100 mM Tris/HCl pH 7.8, 5 mM MgCl2, 25°C
Anc5 = tested on: Anc5
Outline: (§1)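 Ancestral enzyme expressed in E. coli BW25113 (0.5 mM IPTG, overnight at 20°C). Purified by Ni affinity chromatography and size exclusion in 50 mM Tris/HCl pH 7.5, 400 mM NaCl, 2 mM MgCl2. Phosphate release coupled with 0.5 mM inosine, 0.25 U/ml purine nucleoside phosphorylase and 2.5 U/ml xanthine oxidase, at varied substrate concentrations. Reaction started with enzyme. Km fitted to Michaelis–Menten from initial slopes.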

Anc7 = tested on: Anc7
Outline: as §1

Anc6 = tested on: Anc6
Outline: as §1

N[C@H](COP(=O)(O)O)Cc1c[nH]cn1 [HolP]
Km (Anc5): 698 ± 123 µM | Km (Anc7): 122 ± 31 µM | Km (Anc6): 59 ± 12 µM
